Where two headings read alike, the source gives them in different places.
Key:
male Sprague Dawley rats [1] = assay: 1-choice serial reaction time; type: in vivo, rat; settings: i.p.; for % Accuracy / % Omissions / Latency to start / Response latency / Time to finish: mean ± SEM; for number of reinforcers earned (combination study) / premature responses (combination study): alone or combined
Outline: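 Male Sprague Dawley rats (225–325 g) were housed two per cage and food-restricted to 90% of free-feeding weight. They were trained until stable: >80% accuracy and <20% omissions for five consecutive sessions at the final stage (0.5 s stimulus, 5 s limited hold, 5 s ITI), with <15% variability. Test compound or saline vehicle was given i.p. 15 min pre-session. Data were analysed by one-way repeated-measures ANOVA with Dunnett's test versus saline.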

male Sprague Dawley rats [2] = assay: spontaneous locomotor activity; type: in vivo, rat; settings: i.p.
[3] = system: impulsive action in the 5-CSRT task; settings: cited from earlier work
5-HT2CR = settings: for Cai2+ release, peptide alone (unstimulated): no agonist, fluorescence; for effect on 5-HT-evoked Cai2+ release: ANOVA main effect
5-HT2AR = 5-HT2AR (Homo sapiens, UniProt P28223); assay: intracellular calcium release in 5-HT2AR–CHO cells; type: cell-based; settings: for Cai2+ release, peptide alone, in 5-HT2AR–CHO cells: 15 min, peptide alone (data not shown); for effect on 5-HT-mediated Cai2+ release in 5-HT2AR–CHO cells: 15 min preincubation, 10 nM 5-HT
5-HT2AR, sequence (P28223 whole entry): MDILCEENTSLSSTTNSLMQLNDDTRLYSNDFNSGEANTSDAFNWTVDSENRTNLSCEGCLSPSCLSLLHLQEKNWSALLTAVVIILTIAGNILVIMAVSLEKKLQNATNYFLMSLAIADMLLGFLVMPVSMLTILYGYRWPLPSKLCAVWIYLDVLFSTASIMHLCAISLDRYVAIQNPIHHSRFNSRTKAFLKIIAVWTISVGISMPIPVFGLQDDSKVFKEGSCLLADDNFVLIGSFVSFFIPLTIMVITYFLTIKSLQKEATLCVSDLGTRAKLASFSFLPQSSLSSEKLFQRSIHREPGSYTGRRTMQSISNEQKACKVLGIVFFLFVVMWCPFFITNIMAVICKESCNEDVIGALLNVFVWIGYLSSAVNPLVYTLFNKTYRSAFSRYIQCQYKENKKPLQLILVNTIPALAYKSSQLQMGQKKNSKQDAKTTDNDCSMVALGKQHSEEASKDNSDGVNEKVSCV

circular dichroism = type: physicochemical; settings: in water; 3L4F 300 μM, 3L4F-F1 100 and 300 μM; three independent trials
[4] = system: 5-HT2CR and PTEN protein expression, 5-HT2CR–CHO cells; assay: Western blot of protein expression in 5-HT2CR–CHO cells; type: cell-based, human 5-HT2CR; CHO cells; settings: 1 pM, 15 min preincubation
Outline: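 Cells were rinsed in ice-cold Krebs' solution, pelleted, and homogenized in HEPES/EDTA/EGTA/DTT buffer containing protease and phosphatase inhibitors. The membrane pellet from differential centrifugation was resuspended in buffer with 400 mM NaCl and 0.5% NP-40. Protein was quantified by BCA, reduced and heated at 70°C for 20 min, run on 4–12% Bis-Tris SDS-PAGE and transferred to PVDF. Blots were probed with primary antibody overnight and secondary for 45 min, then read by infrared imaging.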

[5] = system: 5-HT2CR–PTEN complex in VTA; assay: co-IP of 5-HT2CR–PTEN complex in rat VTA after systemic administration; type: in vivo; settings: 10 μmol/kg, i.p., killed 5 min later, relative to vehicle (saline)
[6] = 0.5 and 1 mg/kg, versus saline, p < 0.05
[7] = TAT–3L4F 0.3 μmol/kg, WAY163909 0.1 mg/kg, versus saline
[8] = WAY163909 0.1 mg/kg, combination study
[9] = TAT–3L4F 0.1 μmol/kg, WAY163909 1 mg/kg, alone or combined
[10] = TAT–3L4F 0.1 μmol/kg, WAY163909 1 mg/kg, alone or combined, p < 0.05
[11] = 15 min preincubation, Calcium 4 dye
[12] = 15 min preincubation, 1 nM 5-HT
[13] = TAT–3L4F 0.3 μmol/kg, combination study
[14] = 1 μmol/kg, versus saline, p < 0.05

Compound: c1cc2c3c(c1)[C@H]1CCC[C@H]1N3CCNC2 [WAY163909, (7bR, 10aR)-1,2,3,4,8,9,10,10a-octa-hydro-7bH-cyclopenta-(b)(1,4)diazepino (6,7,1hi)indole]
- % Accuracy (male Sprague Dawley rats [1]; 0.05 mg/kg): 100.52 ± 0.4%
- % Omissions (male Sprague Dawley rats [1]; 0.05 mg/kg): 6.23 ± 1.1%
- Latency to start (male Sprague Dawley rats [1]; 0.05 mg/kg): 0.69 ± 0.2 s
- Response latency (male Sprague Dawley rats [1]; 0.05 mg/kg): 2.75 ± 0.4 s
- Time to finish (male Sprague Dawley rats [1]; 0.05 mg/kg): 933.62 ± 29.4 s
- % Accuracy (male Sprague Dawley rats [1]; 0.1 mg/kg, dose-response study): 100.72 ± 0.5%
- % Omissions (male Sprague Dawley rats [1]; 0.1 mg/kg, dose-response study): 5.40 ± 0.9%
- Latency to start (male Sprague Dawley rats [1]; 0.1 mg/kg, dose-response study): 1.13 ± 0.2 s
- Response latency (male Sprague Dawley rats [1]; 0.1 mg/kg, dose-response study): 2.57 ± 0.2 s
- Time to finish (male Sprague Dawley rats [1]; 0.1 mg/kg, dose-response study): 923.55 ± 16.5 s
- % Accuracy (male Sprague Dawley rats [1]; 0.2 mg/kg): 100.15 ± 0.7%
- % Omissions (male Sprague Dawley rats [1]; 0.2 mg/kg): 6.26 ± 1.6%
- Latency to start (male Sprague Dawley rats [1]; 0.2 mg/kg): 0.85 ± 0.2 s
- Response latency (male Sprague Dawley rats [1]; 0.2 mg/kg): 2.84 ± 0.4 s
- Time to finish (male Sprague Dawley rats [1]; 0.2 mg/kg): 941.12 ± 34.9 s
- % Accuracy (male Sprague Dawley rats [1]; 0.5 mg/kg): 100.61 ± 0.4%
- % Omissions (male Sprague Dawley rats [1]; 0.5 mg/kg): 5.85 ± 0.9%
- Latency to start (male Sprague Dawley rats [1]; 0.5 mg/kg): 0.62 ± 0.1 s
- Response latency (male Sprague Dawley rats [1]; 0.5 mg/kg): 2.54 ± 0.2 s
- Time to finish (male Sprague Dawley rats [1]; 0.5 mg/kg): 926.23 ± 17.3 s
- % Accuracy (male Sprague Dawley rats [1]; 1 mg/kg): 101.48 ± 0.6%
- % Omissions (male Sprague Dawley rats [1]; 1 mg/kg): 8.94 ± 0.7%
- Latency to start (male Sprague Dawley rats [1]; 1 mg/kg): 1.11 ± 0.2 s
- Response latency (male Sprague Dawley rats [1]; 1 mg/kg): 3.06 ± 0.4 s
- Time to finish (male Sprague Dawley rats [1]; 1 mg/kg): 981.14 ± 33.7 s
- number of reinforcers earned (male Sprague Dawley rats [1]; [6]): increased the number of reinforcers earned versus saline
- premature responses (male Sprague Dawley rats [1]; [6]): decreased premature responses versus saline
- number of reinforcers earned (combination study) (male Sprague Dawley rats [1]; [7]): Neither 0.3 μmol/kg TAT–3L4F nor 0.1 mg/kg WAY163909 alone altered the number of reinforcers earned versus saline
- premature responses (combination study) (male Sprague Dawley rats [1]; [7]): Neither 0.3 μmol/kg TAT–3L4F nor 0.1 mg/kg WAY163909 alone altered premature responses
- % Accuracy (male Sprague Dawley rats [1]; [8]): 100.21 ± 0.8%
- % Omissions (male Sprague Dawley rats [1]; [8]): 5.45 ± 1.0%
- Latency to start (male Sprague Dawley rats [1]; [8]): 1.11 ± 0.3 s
- Response latency (male Sprague Dawley rats [1]; [8]): 2.83 ± 0.5 s
- Time to finish (male Sprague Dawley rats [1]; [8]): 948.78 ± 37.7 s
- additional measures of task performance (male Sprague Dawley rats [1]; accuracy, motivation, motility indices): did not alter additional measures of task performance, including accuracy, motivation, or motility indices
- total vertical activity, 70 min (combination study) (male Sprague Dawley rats [2]; [9]): No main effect of treatment was observed for vertical activity
- vertical activity, 5-min bins (combination study) (male Sprague Dawley rats [2]; [9]): No main effect of treatment
- central ambulation, 5-min bins (combination study) (male Sprague Dawley rats [2]; [10]): significantly reduced central ambulation versus saline at 10 min
- peripheral ambulation, 5-min bins (combination study) (male Sprague Dawley rats [2]; [10]): significantly reduced peripheral ambulation versus saline at 5 and 10 min
- total central ambulation, 70 min (combination study) (male Sprague Dawley rats [2]; [10]): but not either ligand alone
- total horizontal ambulation, 70 min (combination study) (male Sprague Dawley rats [2]; TAT–3L4F 0.1 μmol/kg, WAY163909 1 mg/kg, alone or combined, versus saline): neither ligands tested alone at chosen doses altered total horizontal ambulation
- impulsive action by premature responses in the 5-CSRT task ([3]; ref Navarra et al., 2008): potently suppress

Compound: Ac-PNQDQNAR-NH2 [3L4F-F1]
- Cai2+ release, peptide alone (unstimulated) (5-HT2CR; [11]): did not induce Cai2+ release
- concentrations that significantly increased Cai2+ release versus 1 nM 5-HT (5-HT2CR; 15 min preincubation, 1 nM 5-HT, Calcium 4 dye, FlexStation3, p < 0.05): 10 ^−13 to 10 ^−9 M
- Cai2+ release, peptide alone, in 5-HT2AR–CHO cells (5-HT2AR): did not induce Cai2+ release
- effect on 5-HT-mediated Cai2+ release in 5-HT2AR–CHO cells (5-HT2AR): did not induce Cai2+ release or alter Cai2+ release evoked by 10 nM 5-HT
- CD signal at 222 nm (circular dichroism): shallow inflection point at 222 nm
- α-helix content by CD (circular dichroism): 10–30%

Compound: Cc1cc2c(cc1Cl)N(C(=O)Nc1ccc(Oc3cccnc3C)nc1)CC2.Cl.Cl [SB242084, 6-chloro-5-methyl-1-((2-(2-methylpyrid-3-yloxy)pyrid-5-yl)carbamoyl)indoline dihydrochloride]
- impulsive action by premature responses in the 5-CSRT task ([3]; ref Winstanley et al., 2004b, Fletcher et al., 2007): increase impulsive action

Compound: Ac-RRKKKERR-NH2 [3L4F-F3]
- Cai2+ release, peptide alone (unstimulated) (5-HT2CR; [11]): did not induce Cai2+ release
- effect on 5-HT-evoked Cai2+ release (5-HT2CR; [12]): No main effect
- Cai2+ release, peptide alone, in 5-HT2AR–CHO cells (5-HT2AR): did not induce Cai2+ release
- effect on 5-HT-mediated Cai2+ release in 5-HT2AR–CHO cells (5-HT2AR): did not induce Cai2+ release or alter Cai2+ release evoked by 10 nM 5-HT

Compound: Ac-PNQDQNARRRKKKERR-NH2 [3L4F]
- cellular entry without TAT conjugation (5-HT2CR): TAT conjugation is not necessary for cellular entry
- Emax of 5-HT-evoked Cai2+ release in presence of peptide (5-HT2CR; 1 pM peptide, 15 min, 5-HT concentration response, p < 0.05): 120.7 % of maximal response for 5-HT
- Cai2+ release, peptide alone (unstimulated) (5-HT2CR; [11]): did not alter unstimulated Cai2+ release
- Cai2+ release, peptide alone, in 5-HT2AR–CHO cells (5-HT2AR): nor did it alter Cai2+ release when tested alone
- effect on 5-HT-mediated Cai2+ release in 5-HT2AR–CHO cells (5-HT2AR): did not potentiate 5-HT-mediated (10 nM) Cai2+ release
- CD signal at 222 nm (circular dichroism): clear inflection point at 222 nm
- α-helix content by CD (circular dichroism): < 50%
- membrane protein expression levels of 5-HT2CR or PTEN [4]: unchanged

Compound: Ac-QNARRRKK-NH2 [3L4F-F2]
- Cai2+ release, peptide alone (unstimulated) (5-HT2CR; [11]): did not induce Cai2+ release
- effect on 5-HT-evoked Cai2+ release (5-HT2CR; [12]): No main effect
- Cai2+ release, peptide alone, in 5-HT2AR–CHO cells (5-HT2AR): did not induce Cai2+ release
- effect on 5-HT-mediated Cai2+ release in 5-HT2AR–CHO cells (5-HT2AR): did not induce Cai2+ release or alter Cai2+ release evoked by 10 nM 5-HT

Compound: Ac-YGRKKRRQRRRPNPDQKPRRKKKEKR-NH2 [rat TAT–3L4F]
- number of reinforcers earned (combination study) (male Sprague Dawley rats [1]; [7]): Neither 0.3 μmol/kg TAT–3L4F nor 0.1 mg/kg WAY163909 alone altered the number of reinforcers earned versus saline
- premature responses (combination study) (male Sprague Dawley rats [1]; [7]): Neither 0.3 μmol/kg TAT–3L4F nor 0.1 mg/kg WAY163909 alone altered premature responses
- % Accuracy (male Sprague Dawley rats [1]; [13]): 98.69 ± 0.6%
- % Omissions (male Sprague Dawley rats [1]; [13]): 4.77 ± 1.0%
- Latency to start (male Sprague Dawley rats [1]; [13]): 1.00 ± 0.6 s
- Response latency (male Sprague Dawley rats [1]; [13]): 2.19 ± 0.2 s
- Time to finish (male Sprague Dawley rats [1]; [13]): 875.10 ± 15.3 s
- intensity of PTEN immunoreactive band after IP for 5-HT2CR, VTA [5]: attenuated relative to vehicle (saline) treatment
- effect across multiple activity measures (male Sprague Dawley rats [2]; 0.1 μmol/kg, alone): ineffective across multiple activity measures
- horizontal ambulation, 5-min bins (male Sprague Dawley rats [2]; 1 μmol/kg, 15 min before test, versus saline, p < 0.05): significantly reduced horizontal ambulation versus saline at 5, 10, and 15 min
- total horizontal ambulation, 70 min (male Sprague Dawley rats [2]; [14]): significantly reduced total horizontal ambulation versus saline
- total peripheral ambulation, 70 min (male Sprague Dawley rats [2]; [14]): significantly reduced peripheral ambulation versus saline
- central ambulation, 5-min bins (male Sprague Dawley rats [2]; 0.1 or 1 μmol/kg): No main effect of treatment
- vertical activity, 5-min bins (male Sprague Dawley rats [2]; 0.1 or 1 μmol/kg): No main effect of treatment
- total vertical activity, 70 min (combination study) (male Sprague Dawley rats [2]; [9]): No main effect of treatment was observed for vertical activity
- vertical activity, 5-min bins (combination study) (male Sprague Dawley rats [2]; [9]): No main effect of treatment
- total central ambulation, 70 min (combination study) (male Sprague Dawley rats [2]; [10]): but not either ligand alone
